The values that follow come from ChEMBL document CHEMBL1128224 (J Med Chem, 1995).

Experiment [1] relates to Mus musculus. Put plainly: Intracerebroventricular dose required to produce an equivalnet antagonism of DPDPE-induced antinociception. In kind it is functional. In a few lines:
(§1)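 In the mouse tail-flick assay against DPDPE-induced antinociception, the antagonist was given icv or iv. […] The iv/icv value is the ratio of these two doses.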

In experiment [2] the test system is Mus musculus. Put plainly: Intravenous dose required to produce an equivalnet antagonism of DPDPE-induced antinociception. Format: functional. In a few lines: as §1
The target of experiment [3] is Delta-type opioid receptor (Mus musculus) (UniProt P32300). As to the kind of experiment: The antagonist potencies mediated through […] were expressed as Ke values calculated on DADLE(delta) in the mouse vas deferens(MVD) preparation. Format: functional. In a few lines: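 In electrically stimulated mouse vas deferens with DADLE as agonist, antagonist was preincubated 15 min at 100 nM unless otherwise specified. Ke = [antagonist]/(IC50 ratio − 1) from the Schild relationship, averaged over at least three IC50 ratio determinations.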

Experiment [4] has as its target T1, Opioid receptors; mu & delta (Homo sapiens) (UniProt P41143+P35372). As to the kind of experiment: Selectivity as the ratio of Ki value towards mu receptor to that of delta 1 receptor. In kind it is protein assay.
In experiment [5] the target is T2, Opioid receptors; delta & kappa (Homo sapiens) (UniProt P41145+P41143). As to the kind of experiment: Selectivity as the ratio of IC50 value against delta receptor to that of kappa receptor. In kind it is protein assay.
In experiment [6] the target is T1, Opioid receptors; mu & delta (Homo sapiens). As to the kind of experiment: Selectivity as the ratio of IC50 value against delta receptor to that of mu receptor. In kind it is protein assay.
Experiment [7] deals with T2, Opioid receptors; delta & kappa (Homo sapiens). As to the kind of experiment: Selectivity as the ratio of Ki value towards kappa receptor to that of delta 1 receptor. In kind it is protein assay.
Experiment [8] has as its target Delta-type opioid receptor (Mus musculus) (UniProt P32300). As to the kind of experiment: IC50 ratio was measured on DADLE (delta) in the mouse vas deferens (MVD) preparation.
In experiment [9] the target is Kappa-type opioid receptor (Cavia porcellus) (UniProt P41144). As to the kind of experiment: IC50 ratio was measured on ethylketazocine (Opioid receptor kappa 1) in the guinea pig ileal longitudinal muscle(GPI) preparation.
In the next experiment the target is Mu-type opioid receptor (Cavia porcellus, UniProt P97266). Put plainly: The opioid receptor affinity(Ki) was evaluated by competition with [3H]DAMGO (mu) on guinea pig brain membranes. The arrangement: species or system Membrane.
Experiment [10] has as its target Kappa-type opioid receptor (Cavia porcellus, UniProt P41144). As to the kind of experiment: The opioid receptor affinity(Ki) was evaluated by competition with 9 (Opioid receptor kappa 1) on guinea pig brain membranes. The arrangement: species or system Membrane.
Experiment [11] has as its target Mu-type opioid receptor (Cavia porcellus) (UniProt P97266). Put plainly: IC50 ratio was measured on Morphine(mu) in the guinea pig ileal longitudinal muscle(GPI) preparation. In kind it is tissue-based. To be noted: Muscle tissue.
Experiment [12] has as its target Delta-type opioid receptor (Homo sapiens) (UniProt P41143). The settings on record: 0.8 umol/kg.
Experiment [13] can be described thus: (§2) Antagonist activity against the delta1 opioid receptor using DPDPE as agonist at 20 pmol/kg (icv) was determined as ratio of ED50 of antagonist to the control (ED50 of control = 8.6 (6.5-11.1) nmol/kg). Format: functional.
Experiment [14] deals with Mu-type opioid receptor (Mus musculus) (UniProt P42866). Put plainly: Antagonist activity against the mu opioid receptor using morphine as agonist at 20 pmol/kg (icv) was determined as ratio of ED50 of antagonist to the control (ED50 of control = 9.7 (8.6-10.9) umol/kg). Format: functional.
For experiment [15], the target named is Kappa-type opioid receptor (Mus musculus) (UniProt P33534). As to the kind of experiment: Antagonist activity against the kappa opioid receptor using U-50,488H as agonist at 20 pmol/kg (icv) was determined as ratio of ED50 of antagonist to the control (ED50 of control = 27.3 (8.5-52.8) umol/kg). In kind it is functional.
Experiment [16] in a line: Ratio of iv dose to that of icv. Format: functional. In a few lines:
as §1

In experiment [17] the target is Delta-type opioid receptor (Mus musculus) (UniProt P32300). Described as §2. Format: functional.

The structures appear in SMILES notation. pKi: −log10 of the molar value.

Consider `Oc1ccc2c3c1O[C@H]1c4[nH]c5ccccc5c4C[C@@]4(O)[C@@H](C2)N(CC2CC2)CC[C@]314` [NALTRINDOLE], for which the Dose worked out at 300 pM/kg with Mus musculus [1] and 2.19 µM/kg with Mus musculus [2]. For the same compound, the Ke in experiment [3] is 0.2 nM.
For `NCCCC[C@@H](NC(=O)c1cccc2c3c([nH]c12)[C@@H]1Oc2c(O)ccc4c2C12CCN(CC1CC1)C(C4)[C@]2(O)C3)C(=O)O` (some centres not stated), the Selectivity in [4] was 719; in [5], 20; in [6] it was 20; in experiment [7], 134. Also, the IC50 ratio in experiment [8] is 20; in [9] it was 1.1; in experiment [11] it was 1. Further, the Ke in [3] was 5.2 nM. Besides, the values for the pKi (at Mu-type opioid receptor; in experiment [10]) were 6.66 and 7.39, respectively.
For `O=C(O)c1cccc2c3c([nH]c12)[C@@H]1Oc2c(O)ccc4c2C12CCN(CC1CC1)C(C4)[C@]2(O)C3` (some centres not stated), the Selectivity was 1850 in experiment [4], 231 in experiment [5], 122 in experiment [6] and 3250 in [7]. Further, the IC50 ratio in experiment [8] is 25; in experiment [9] it was 1; in [11], 2. The Ke in experiment [3] was 0.4 nM. This compound gave a pKi on Mu-type opioid receptor of 7.62.
Regarding `NCCC[C@@H](NC(=O)c1cccc2c3c([nH]c12)[C@@H]1Oc2c(O)ccc4c2C12CCN(CC1CC1)C(C4)[C@]2(O)C3)C(=O)O` (some centres not stated), the Selectivity in [4] is 756; in experiment [5], 63; in [6], 20; in [7], 320. Further, the IC50 ratio in experiment [8] worked out at 58; in experiment [9], 0.9; in [11] it was 3. The Ke in experiment [3] is 1.8 nM. Further, the results for the pKi (at Mu-type opioid receptor; in experiment [10]) were 6.87 and 7.24, respectively.
Consider `O=C(O)C[C@@H](NC(=O)c1cccc2c3c([nH]c12)[C@@H]1Oc2c(O)ccc4c2C12CCN(CC1CC1)C(C4)[C@]2(O)C3)C(=O)O` (some centres not stated), for which the Selectivity in experiment [4] turned out to be 2570; in [5], 30; in experiment [6] it was 67; in experiment [7], 6250. Further, the results for the Dose in the experiment with Mus musculus [1] and with Mus musculus [2] were 12.5 pM/kg and 0.62 µM/kg, respectively. The IC50 ratio is 89 in [8], 2.1 in experiment [9] and 1.3 in experiment [11]. Besides, the Ke in experiment [3] was 1.1 nM. The values for the pKi (on Mu-type opioid receptor; in experiment [10]) were 6.43 and 6.05, respectively. For the same compound, the figures for the ED50 ratio in experiment [12], in experiment [13] and in experiment [14] were 2.3, 2.6 and 1, respectively.
Consider `N=C(N)NCCC[C@@H](NC(=O)c1cccc2c3c([nH]c12)[C@@H]1Oc2c(O)ccc4c2C12CCN(CC1CC1)C(C4)[C@]2(O)C3)C(=O)O` (some centres not stated), for which the Selectivity in experiment [4] turned out to be 2100; in experiment [5], 27; in [6] it was 24; in [7], 1180. In addition, the results for the IC50 ratio in experiment [8], in experiment [9] and in experiment [11] were 31, 1.2 and 1.3, respectively. For the same compound, the Ke in [3] was 3.3 nM. In addition, the pKi was 6.48 on Mu-type opioid receptor and 6.73 in [10].
For `O=C(O)CNC(=O)c1cccc2c3c([nH]c12)[C@@H]1Oc2c(O)ccc4c2C12CCN(CC1CC1)C(C4)[C@]2(O)C3` (some centres not stated), the Selectivity worked out at 38200 in [4], 30 in experiment [5], 21 in experiment [6] and 30000 in experiment [7]. Moreover, the ED50 ratio amounted to 0.8 in experiment [15], 5.3 in [17] and 0.9 in experiment [14]. In addition, the Dose is 4.7 pM/kg in the experiment with Mus musculus [1] and 0.53 µM/kg in the experiment on Mus musculus [2]. Moreover, the Ratio in [16] is given as 112766. Moreover, the values for the IC50 ratio in experiment [8], in experiment [9] and in experiment [11] were 32, 1.1 and 1.5, respectively. For the same compound, the Ke in experiment [3] was 3.2 nM. For the same compound, on Mu-type opioid receptor, the negative logarithm of the Ki (pKi) was 6.69.
